Results published in ChEMBL document CHEMBL4321800, “Synthesis, Identification, and Structure-Activity Relationship Analysis of GATA4 and NKX2-5 Protein-Protein Interaction Modulators” (J Med Chem, 2019).

What was measured:
Type in all cases: cell-based
[1] = biological target: GATA4/NKX2-5 (Mus musculus) (UniProt Q08369+P42582); assay: Modulation of mouse GATA4/mouse NKX2-5 protein-protein interaction expressed in Chlorocebus aethiops COS1 cells harboring 3xHA reporter gene assessed as transcriptional synergy at 10 uM after 24 hrs by luciferase reporter gene assay relative to control
Procedure, shortened: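 COS-1 cells seeded 14 000/well, grown overnight, then transfected for 6 h in serum- and antibiotic-free medium with pGL3-3xHA reporter (three NKX2-5 sites, 100 ng/well) plus pMT2-GATA4 and pMT2-NKX2-5 (total 50 ng/well), Fugene 6 at 1:3 DNA/reagent. Compound or 0.1% DMSO vehicle for 24 h, then luminescence read. Triplicates, Grubbs outliers removed, expressed as % of control.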

COS-1 = assay: Induction of necrosis in Chlorocebus aethiops COS1 cells assessed as LDH release at 1 to 30 uM after 24 hrs by LDH assay relative to control; details: cos-1, 24 h
Procedure, shortened: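 COS-1 cells in DMEM with 10% FBS at 37 °C, 5% CO₂, plated 10 000/well and exposed next day to 1–30 μM for 24 h. Medium samples mixed with NAD, iodonitrotetrazolium, lactate and phenazine methosulfate in 0.2 M Tris-HCl pH 8.2, 30 min at room temperature. Stopped with acetic acid, A490 read and normalized to maximal and spontaneous release.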

[2] = biological target: Transcription factor GATA-4 (Mus musculus) (UniProt Q08369); assay: Modulation of mouse GATA4 expressed in Chlorocebus aethiops COS1 cells harboring NP-112 reporter gene assessed as BNP promoter-driven transcriptional activity at 10 uM after 24 hrs by luciferase reporter gene assay relative to control
Sequence of Transcription factor GATA-4 (Mus musculus) (Q08369 whole entry): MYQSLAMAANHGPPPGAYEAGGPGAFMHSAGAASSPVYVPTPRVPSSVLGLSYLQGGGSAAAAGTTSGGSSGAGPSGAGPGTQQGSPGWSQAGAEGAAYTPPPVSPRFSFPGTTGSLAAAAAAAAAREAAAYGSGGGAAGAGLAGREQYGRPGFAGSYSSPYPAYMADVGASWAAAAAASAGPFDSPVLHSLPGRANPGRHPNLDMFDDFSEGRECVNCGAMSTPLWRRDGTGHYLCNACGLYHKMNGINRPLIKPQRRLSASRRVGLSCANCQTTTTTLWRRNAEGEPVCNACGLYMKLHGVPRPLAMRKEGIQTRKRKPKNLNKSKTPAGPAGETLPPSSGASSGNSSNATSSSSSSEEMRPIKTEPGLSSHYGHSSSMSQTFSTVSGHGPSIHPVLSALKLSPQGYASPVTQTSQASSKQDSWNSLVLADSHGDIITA
Procedure, shortened: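 GATA reporter assay: COS-1 cells (14 000/well, overnight) transfected 6 h serum/antibiotic-free with NP-112 reporter (tandem GATA sites plus rat BNP minimal promoter, 100 ng/well) and pMT2-GATA4 (25 ng/well), Fugene 6 1:3. Treated 24 h with compound or 0.1% DMSO. Luminescence read; triplicates, Grubbs outliers removed, % of control.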

[3] = biological target: Homeobox protein Nkx-2.5 (Mus musculus) (UniProt P42582); assay: Modulation of mouse NKX2-5 expressed in Chlorocebus aethiops COS1 cells harboring 3xHA reporter gene assessed as protein-induced transcriptional activity at 10 uM after 24 hrs by luciferase reporter gene assay relative to control
Sequence of Homeobox protein Nkx-2.5 (Mus musculus) (P42582 whole entry): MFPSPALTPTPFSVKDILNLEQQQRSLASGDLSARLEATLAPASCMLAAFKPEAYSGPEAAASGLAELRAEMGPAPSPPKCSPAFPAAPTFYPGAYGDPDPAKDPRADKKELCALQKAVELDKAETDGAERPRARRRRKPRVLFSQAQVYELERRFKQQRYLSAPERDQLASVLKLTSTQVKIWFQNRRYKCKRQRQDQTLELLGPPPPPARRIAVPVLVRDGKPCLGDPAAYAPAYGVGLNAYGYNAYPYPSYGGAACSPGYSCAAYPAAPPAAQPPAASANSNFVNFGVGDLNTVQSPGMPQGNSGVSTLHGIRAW
Procedure, shortened: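 COS-1 cells seeded 14 000/well and grown overnight. Transfection for 6 h in serum- and antibiotic-free medium with pGL3-3xHA reporter (100 ng/well) and pMT2-NKX2-5 (25 ng/well), Fugene 6 1:3. Compound or 0.1% DMSO vehicle for 24 h, then luciferase luminescence. Triplicate wells with Grubbs outlier removal, % of control.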

| Compound | Activity [1] [%] | further results |
| --- | --- | --- |
| CCN(CC)c1ccc(NC(=O)c2nn(-c3ccccc3)nc2C)cc1 | 100 | – |
| Cc1onc(-c2ccccc2)c1COc1ccc(C(=O)OCC(C)C)cc1 | 99 | – |
| CCN(CCO)c1ccc(NC(=O)c2c(-c3ccccc3)noc2C)cc1 | 67 | – |
| CCN(CC)c1ccc(NC(=O)c2c[nH]nc2-c2ccccc2)cc1 | – | Activity (COS-1): < 8% |
| CCCOC(=O)c1ccc(OCc2c(-c3ccccc3)noc2C)cc1 | 110 | – |
| Cc1onc(-c2ccccc2)c1COc1ccc(C(=O)OCc2ccoc2)cc1 | 100 | – |
| CCN(CC)c1ccc(NC(=O)c2c(-n3cccc3)sc(C)c2C)cc1 | 79 | Activity [2]: 66%; Activity [3]: 90% |
| CC[N+](O)(CC)c1ccc(NC(=O)c2c(-c3ccccc3)noc2C)cc1.O=C([O-])c1cccc(Cl)c1 | – | Activity (COS-1): < 8% |
| CCN(CC)c1ccc(NC(=O)c2snnc2-c2ccccc2)cc1 | 41 | Activity (COS-1): < 8%; Activity [2]: 52%; Activity [3]: 49% |
| CCN(CC)c1ccc(/N=C(\SCCF)c2c(-c3ccccc3)noc2C)cc1 | 110 | – |
| CCN(CC)c1ccc(NC(=O)c2c(C(F)(F)F)nn(C)c2Oc2ccccc2)cc1 | 68 | – |
| CCN(CC)c1ccc(NC(=O)c2c(-c3ccccn3)noc2C)cc1 | 100 | – |
| CCN(CC)c1ccc(NC(=O)C2CCCC2)cc1 | 110 | – |
| CCN(CC)c1ccc(NC(=O)c2c(-c3ccccc3)nnn2C)cc1 | 84 | – |
| CCC(O)c1ccc(OCc2c(-c3ccccc3)noc2C)cc1 (racemic) | 87 | – |
| Cc1cc(NC(=O)c2c(-c3ccccc3)noc2C)ccc1C(C)C | 93 | – |
| CCN(c1ccc(NC(=O)c2c(-c3ccccc3)noc2C)cc1[N+](=O)[O-])C(C)C | 75 | – |
| CCN(CC)c1ccc(NC(=O)c2ncoc2-c2ccco2)cc1 | 120 | – |
| CCN(CC)c1ccc(N(C)C(=S)c2c(-c3ccccc3)noc2C)cc1 | 91 | – |
| Cc1onc(-c2ccccc2)c1C(=O)Nc1ccc(C(=O)O)cc1 | 98 | – |
| CCN(CC)c1ccc(N(C)C(=O)c2c(-c3ccccc3)noc2C)cc1 | 97 | Activity [2]: 99%; Activity [3]: 100% |

| Compound | Activity [1] [%] | further results |
| --- | --- | --- |
| Cc1onc(-c2cccc([N+](=O)[O-])c2)c1C(=O)Nc1ccc(N(C)C)cc1 | 100 | – |
| CCN(CC)c1ccc(NC(=O)c2c(-c3c(Cl)cccc3Cl)noc2C)cc1 | 110 | – |
| Cc1onc(-c2ccccc2)c1C(=O)Nc1nc(C(C)(C)C)cs1 | 110 | Activity [2]: 110%; Activity [3]: 96% |
| CCN(CC)c1ccc(/N=C/c2c(-c3ccccc3)noc2C)cc1 | 100 | – |
| C#Cc1ccc(NC(=O)c2c(-c3ccccc3)noc2C)cc1 | 84 | – |
| CCN(CC)c1ccc(NC(=O)c2cc(-c3ccc(Br)cc3)oc2C(F)(F)F)cc1 | 85 | – |
| CCN(CC)c1ccc(C(=O)Nc2c(-c3ccccc3)noc2C)cc1 | 94 | – |
| CCN(CC)c1ccc(NC(=O)c2c(SC)nsc2SC)cc1 | 110 | – |
| CCN(CC)C(=O)c1ccc(OCc2c(-c3ccccc3)noc2C)cc1 | 92 | – |
| CCN(CC)c1ccc(CN(C(=O)Nc2ccc(C#N)cc2)c2c(-c3ccccc3)noc2C)cc1 | 85 | – |
| COC(=O)c1ccc(NC(=O)c2c(-c3ccccc3)noc2C)cc1 | 92 | – |
| Cc1onc(-c2ccccc2)c1C(=O)Nc1ccc(-c2ccccc2)cc1 | 110 | Activity [2]: 110%; Activity [3]: 97% |
| Cc1onc(-c2ccccc2)c1COc1ccc([N+](=O)[O-])cc1 | 85 | – |
| CCN(CC)c1ccc(NC(=O)c2cc(C)sc2-c2cc(C)on2)cc1 | 85 | Activity [2]: 97%; Activity [3]: 96% |
| CCN(CC)c1ccc(NC(=O)c2ccsc2)cc1 | 110 | – |
| CCN(CC)c1ccc(NC(=O)c2ncoc2-c2ccccc2)cc1 | 110 | – |
| Cc1onc(-c2ccccc2)c1C(=O)Nc1ccc(N(C)C)cc1 | 99 | – |
| CN(C)c1ccc(NCc2c[nH]nc2-c2ccc(F)cc2)cc1 | – | Activity (COS-1): < 8% |
| CCN(CC)c1ccc(NC(=O)c2nnn(C)c2-c2ccccc2)cc1 | 78 | – |
| Cc1onc(-c2ccccc2)c1COc1ccc(C(=O)OCCCC#N)cc1 | 52 | Activity [2]: 71%; Activity [3]: 52% |
| CCN(CC)c1ccc(NS(=O)(=O)c2c(-c3ccccc3)noc2C)cc1 | 98 | – |

| Compound | Activity [1] [%] | further results |
| --- | --- | --- |
| CCN(CC)c1ccc(NC(=O)c2c(-c3ccccc3)nnn2CCOC)cc1 | 91 | – |
| Cc1onc(-c2ccccc2)c1C(=O)Nc1ccc(OCc2ccccc2)cc1 | – | Activity (COS-1): < 8% |
| CCN(CC)c1ccc(NC(=O)c2c(-c3ccccc3Cl)noc2C)cc1 | 88 | Activity [2]: 110%; Activity [3]: 97% |
| Cc1onc(-c2ccccc2)c1C(=O)Nc1ccc2c(c1)C(=O)CC2 | 79 | – |
| CCN(CC)c1ccc(NC(=O)c2c(-c3ccccc3[N+](=O)[O-])noc2C)cc1 | 84 | – |
| CCN(CC)c1ccc(NC(=O)c2c[nH]nc2-n2cnnn2)cc1 | 110 | – |
| CCN(CC)c1ccc(NC(=S)c2c(-c3ccccc3)noc2C)cc1 | 99 | – |
| CCN(c1ccc(NC(=O)c2c(-c3ccccc3)noc2C)cc1N)C(C)C | 76 | – |
| CCN(CC)c1ccc(NC(=O)c2ccoc2CCc2cccs2)cc1 | 100 | – |
| CCN(CC)c1ccc(NC(=O)c2c(-c3coc(C)n3)noc2C)cc1 | 100 | Activity [2]: 110%; Activity [3]: 86% |
| CCN(CC)c1ccc(NC(=O)c2ccnc(C(F)(F)F)c2)cc1 | 84 | – |
| CCN(CC)c1ccc(N(CCF)C(=O)c2c(-c3ccccc3)noc2C)cc1 | 79 | – |
| Cc1onc(-c2ccccc2)c1C(=O)Nc1ccc(OCCN2CCOCC2)cc1 | 97 | – |
| CCN(CC)c1ccc(/C=N/c2c(-c3ccccc3)noc2C)c(O)c1 | – | Activity (COS-1): < 8% |
| CCN(CC)c1ccc(/N=C(\SC)c2c(-c3ccccc3)noc2C)cc1 | 86 | – |
| CCN(CC)c1ccc(NC(=O)c2c(-c3c(Cl)ccc([N+](=O)[O-])c3Cl)noc2C)cc1 | 66 | – |
| CCN(CC)c1ccc(NC(=O)c2c(-c3ccccc3)nnc3ccccc23)cc1 | 87 | – |
| CCN(CC)c1ccc(NC(=O)c2cnn(C)c2-c2ccccc2)cc1 | 62 | – |
| CCC(=O)c1ccc(OCc2c(-c3ccccc3)noc2C)cc1 | 76 | Activity [2]: 78%; Activity [3]: 80% |
| CCN(CC)c1ccc(NC(=O)c2c(-c3ccc(Br)cc3)noc2C)cc1 | 70 | – |
| CCN(CC)c1ccc(NC(=O)c2c(-c3cc(Br)cs3)noc2C)cc1 | 89 | – |

| Compound | Activity [1] [%] | further results |
| --- | --- | --- |
| CCN(CC)c1ccc(NC(=O)c2c(-c3ccccc3)noc2C)cc1Cl | 69 | – |
| CCN(CC)c1ccc(NC(=O)c2c(-c3ccc([N+](=O)[O-])cc3)noc2C)cc1 | 100 | – |
| CCN(CC)c1ccc(NC(=O)c2ccnn2-c2ccccc2)cc1 | – | Activity (COS-1): < 8% |
| CCN(CC)c1ccc(/C=N/c2c(-c3ccccc3)noc2C)cc1 | 96 | – |
| COc1ccc(-c2cc(N)nn2C(=O)c2c(-c3ccccc3)noc2C)cc1 | – | Activity (COS-1): < 8% |
| CCN(CC)c1ccc(NC(=O)c2c(-c3ccoc3)noc2C)cc1 | 110 | Activity [2]: 99%; Activity [3]: 110% |
| CCN(CC)c1ccc(NC(=O)c2c(-c3ccc(C)s3)noc2C)cc1 | 100 | Activity [2]: 92%; Activity [3]: 88% |
| CCN(CC)c1ccc(N(Cc2c(-c3ccccc3)noc2C)C(C)=O)cc1 | 80 | – |
| Cc1onc(-c2ccccc2)c1COc1ccc(C(=O)N(C)CCCO)cc1 | 100 | – |
| CCN(CC)c1ccc(NC(=O)c2c(C)nc3ccccn23)cc1 | 78 | Activity [2]: 94%; Activity [3]: 86% |
| CCCn1nnc(-c2ccccc2)c1C(=O)Nc1ccc(N(CC)CC)cc1 | – | Activity (COS-1): < 8% |
| Cc1onc(-c2ccccc2)c1C(=O)Nc1ccc(C(=O)OCC#N)cc1 | 90 | – |
| CCN(CC)c1ccc(NCc2c(-c3ccccc3)noc2C)cc1 | 100 | – |
| CCN(CC)c1ccc(NCc2c[nH]nc2-c2cc(F)cc(F)c2)cc1 | – | Activity (COS-1): < 8% |
| CC[N+](C)(c1ccc(NC(=O)c2c(-c3ccccc3)noc2C)cc1)C(C)C (configuration not stated) | 83 | – |
| CCN(CC)c1ccc(NC(=O)c2c(-c3cc(C)on3)noc2C)cc1 | 100 | Activity [2]: 100%; Activity [3]: 87% |
| Cc1onc(-c2ccccc2)c1C(=O)Nc1ccc(C(=O)OCCN(C)C)cc1 | 110 | – |
| CCN(CC)c1ccc(N(Cc2ccccc2)C(=O)c2c(-c3ccccc3)noc2C)cc1 | 66 | – |
| CCN(CC)c1ccc(NC(=O)c2c(-c3ccc(-c4ccc(F)cc4)cc3)noc2C)cc1 | 110 | – |
| CCN(CC)c1ccc(CN(C)c2c(-c3ccccc3)noc2C)cc1 | 82 | – |
